Data: PubChem BioAssay AID602216 (Southern Research Specialized Biocontainment Screening …, 2012)
pIC50: −log10 of the molar value. Records with an inconclusive call do not appear. Active and inactive are the calls of the source.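 The calls were made as follows: active = inhibition of 30% or more at any tested concentration; inactive = the rest, inconclusive results apart.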

The compounds below were run against M17 leucyl aminopeptidase (Plasmodium falciparum 3D7) (assay: Inhibition of P. falciparum M17 aminopeptidase – biochemical, QFRET, set 2, dose response (AID 602216)). Conditions: recombinant PfM17LAP, H-Leu-NHMec fluorogenic cleavage.
Outline: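 System: purified recombinant Plasmodium falciparum M17 leucine aminopeptidase (rPFM17LAP); medium: pH 7.5 buffer containing CoCl2; doses: compound dilution series spanning 100 down to 0.2 µM; schedule: 90 min reaction; measured by: Substrate-cleavage fluorescence; control set: full-reaction wells as high signal, enzyme-free wells as background; repeats: each compound concentration tested in triplicate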

Row | pIC50 | Structure (SMILES)
1 | 6.27 | COc1ccc(CC(=O)NO)cc1
2 | 5.55 | COc1ccc(CCCC(=O)NO)cc1
3 | 6.13 | CCOc1ccc(CC(=O)NO)cc1
4 | 5.64 | CCCCOc1ccc(CCC(=O)NO)cc1
5 | 6.01 | Cc1ccc(CC(=O)NO)cc1
6 | 5.48 | CCCCOc1ccc(C(=O)NO)cc1
7 | 6.42 | CCCCc1ccc(CC(=O)NO)cc1
8 | 6.02 | CC(C)COc1ccc(CC(=O)NO)cc1
9 | 6.39 | CCCCOc1ccc(CC(=O)NO)cc1

The remaining lines, values behind:

Row | Structure (SMILES) | pIC50
10 | O=C(Cc1ccc(OCc2ccccc2)cc1)NO | 6.20
11 | CC(C)(C(=O)NO)c1ccccc1 | 4.22
12 | CN(O)C(=O)Cc1ccc(OCc2ccccc2)cc1 | 4.69
13 | O=C(NO)c1cccc2ccccc12 | 5.04
14 | CCCCOc1ccc(CNc2c(N(C)O)c(=O)c2=O)cc1 | 4.48
15 | CCCCCCCCCC(=O)NO | 5.72
16 | O=C(Cc1ccc(Oc2ccccc2)cc1)NO | 6.39
17 | CCCCOc1ccc(CC(=O)N(C)O)cc1 | 4.74
18 | O=C(Cc1ccc2c(c1)CCCC2)NO | 6.74

Same assay, conditions: recombinant PfM17LAP, H-Leu-NHMec fluorogenic cleavage; at 1.56 µM (top of the series)

Row | inhibition | Structure (SMILES)
19 | inactive | COC(=O)Cc1ccc(OCCN(C)C)cc1

Same assay, conditions: recombinant PfM17LAP, H-Leu-NHMec fluorogenic cleavage; at 100 µM (top of the series)

Row | inhibition | Structure (SMILES)
20 | inactive | CCCCOc1ccc(CC(=O)O)cc1
21 | inactive | CCCOc1ccc(CC(=O)OC)cc1

The remaining lines, values behind:

Row | Structure (SMILES) | inhibition
22 | CCC(C)Oc1ccc(CC(=O)OC)cc1 (stereo not drawn) | inactive
23 | COC(=O)Cc1ccc(OCC(C)C)cc1 | inactive
